In article PMC3103050 (Genes to cells : devoted to molecular & cellular mechanisms, 2009):
Read-outs that look alike come from different tables or passages of the source.

T1: His-REV1(1130–1251) (Homo sapiens, UniProt Q9UBZ9)
T1 sequence (Q9UBZ9 1130-1251): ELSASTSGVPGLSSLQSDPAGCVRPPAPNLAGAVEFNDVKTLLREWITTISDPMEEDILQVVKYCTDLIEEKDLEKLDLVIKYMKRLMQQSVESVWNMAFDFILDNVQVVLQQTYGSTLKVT

T2: His-REV1(1130–1251) (human, UniProt Q9UBZ9 1130-1251)
T2 sequence (looked up): T1 sequence (Q9UBZ9 1130-1251)

T3: His-Polκ(1–615) (human, UniProt Q9UBT6 1-615)
T3 sequence (looked up): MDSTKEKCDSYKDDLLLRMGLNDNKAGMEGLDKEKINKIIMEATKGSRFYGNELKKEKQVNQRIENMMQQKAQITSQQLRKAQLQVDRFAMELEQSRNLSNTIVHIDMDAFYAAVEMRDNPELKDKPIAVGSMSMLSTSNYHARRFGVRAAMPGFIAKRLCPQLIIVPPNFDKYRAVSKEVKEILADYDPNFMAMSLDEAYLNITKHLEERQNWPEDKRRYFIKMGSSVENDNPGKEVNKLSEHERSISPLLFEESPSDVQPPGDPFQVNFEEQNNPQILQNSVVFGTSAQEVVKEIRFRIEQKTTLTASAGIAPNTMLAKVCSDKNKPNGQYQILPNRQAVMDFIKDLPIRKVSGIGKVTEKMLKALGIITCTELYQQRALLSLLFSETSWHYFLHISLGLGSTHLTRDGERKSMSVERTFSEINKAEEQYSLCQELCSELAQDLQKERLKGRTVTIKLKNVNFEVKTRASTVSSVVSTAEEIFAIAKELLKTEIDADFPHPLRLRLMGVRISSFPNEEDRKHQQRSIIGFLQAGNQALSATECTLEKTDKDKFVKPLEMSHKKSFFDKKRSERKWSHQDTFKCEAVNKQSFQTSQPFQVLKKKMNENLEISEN

B1: GST-REV1(826–1251) (domain or fragment, human, UniProt Q9UBZ9 826-1251, looked up)
chain: PTNLNPSTCPSRPSVQSSHFPSGSYSVRDVFQVQKAKKSTEEEHKEVFRAAVDLEISSASRTCTFLPPFPAHLPTSPDTNKAESSGKWNGLHTPVSVQSRLNLSIEVPSPSQLDQSVLEALPPDLREQVEQVCAVQQAESHGDKKKEPVNGCNTGILPQPVGTVLLQIPEPQESNSDAGINLIALPAFSQVDPEVFAALPAELQRELKAAYDQRQRQGENSTHQQSASASVPKNPLLHLKAAVKEKKRNKKKKTIGSPKRIQSPLNNKLLNSPAKTLPGACGSPQKLIDGFLKHEGPPAEKPLEELSASTSGVPGLSSLQSDPAGCVRPPAPNLAGAVEFNDVKTLLREWITTISDPMEEDILQVVKYCTDLIEEKDLEKLDLVIKYMKRLMQQSVESVWNMAFDFILDNVQVVLQQTYGSTLKVT

Columns and labels:
[1] = molecular target: PCNA (Homo sapiens, UniProt P12004); experiment: Surface plasmon resonance, PCNA binding to immobilized peptides; conditions: SPR; data not shown
Chain of PCNA (Homo sapiens, UniProt P12004) (P12004 whole entry, species assumed): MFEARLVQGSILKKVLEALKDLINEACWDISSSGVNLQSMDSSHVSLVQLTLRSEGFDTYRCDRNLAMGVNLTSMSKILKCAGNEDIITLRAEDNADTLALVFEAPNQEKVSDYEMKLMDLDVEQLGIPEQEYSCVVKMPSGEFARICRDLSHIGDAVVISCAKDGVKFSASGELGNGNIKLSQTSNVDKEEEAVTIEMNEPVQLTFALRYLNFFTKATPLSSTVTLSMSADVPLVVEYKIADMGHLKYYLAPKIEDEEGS
Procedure, shortened: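 PCNA binding by SPR against synthetic peptides that carry an added N-terminal Cys, coupled through the sulfhydryl to CM5 carboxylated dextran sensor chips by thiol activation chemistry. The peptide–protein signal minus the control-cell signal was analysed and scored + or −.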

[2] = molecular target: T1, His-REV1(1130–1251); experiment: Surface plasmon resonance, His-REV1; assay type: binding; conditions: SPR, BIACORE 2000, CM5 chip; His-REV1(1130–1251) 1.1 µM in Fig. 2A
Procedure, shortened: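 SPR on BIACORE 2000. Synthetic peptides carrying an added N-terminal Cys were thiol-coupled to CM5 dextran. His-REV1(1130–1251) was cut from a GST-His fusion with Factor Xa, purified on Ni-NTA, then cleared of uncleaved fusion on glutathione resin. Varying concentrations were injected in 10 mM HEPES pH 7.5, 150 mM NaCl, 3 mM EDTA, 0.005% P20 at 20 µl/min, 25°C; contact 60 s, dissociation 120 s. Control-cell signal was subtracted. Kd came from equilibrium analysis of mean signals.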

[3] = tested on: REV1(1130–1218); experiment: Surface plasmon resonance, REV1; assay type: binding, human; conditions: SPR; REV1 derivative lacking a portion essential for the interaction with Polκ; data not shown
[4] = molecular target: T2, His-REV1(1130–1251); experiment: SPR
[5] = molecular target: B1; experiment: pull-down
[6] = molecular target: T3, His-Polκ(1–615); experiment: pull-down
[7] = molecular target: T4, PCNA (UniProt P12004 1-261); experiment: SPR
T4 sequence (P12004 whole entry): as the sequence (P12004 whole entry, species assumed) above

[8] = molecular target: T4, PCNA; experiment: SPR; remark: listed apart in the source

## CKRPRPEGMQTLESAAKPLTH [η694-713AA]
[1]
  PCNA binding to immobilized peptide (in words): failed to bind

## CPLEMSHKKSFFDKK [κ558-571FF]
[2]
  Binding of His-REV1(1130–1251) / REV1-CTD to immobilized peptide (in words): failure of κ558-571FF to bind REV1-CTD

## CEMSHKKSAADKKRSER [κ560-575AA]
[2]
  Binding of His-REV1(1130–1251) / REV1-CTD to immobilized peptide (in words): but not to κ560-575AA
[3]
  Interaction of REV1(1130–1218) with immobilized peptide (in words): failed to interact

## CEMSHKKSFFDKKRSER [κ560-575FF]
[4]
  Kd: 7.6 µM

## CKKSFFDKKRSER [κ564-575FF]
[5]
  binding result: binds

## CSHKKSFFDKKRSER [κ562-575FF]
[5]
  binding result: binds

## CASRGVLSFFSKKQMQD [ι539-554FF]
[4]
  Kd: 69 µM

## CQSTGTEPFFKQKSLLL [η524-539FF]
[4]
  Kd: 13 µM

## B1
[6]
  binding result: binds

## CKRPRPEGMQTLESFFKPLTH [η694-713FF]
[7]
  Kd: ~0.4 µM
[8]
  Kd: ~0.3 µM
